ChEMBL document CHEMBL1255437, “Involvement of the beta subunit of RNA polymerase in resistance to streptolydigin and streptovaricin in the producer organisms Streptomyces lydicus and Streptomyces spectabilis” (2010)
≈ marks a conversion by molar mass, not a printed value.

Key:
[1] = test system: Streptomyces albus; assay: Antimicrobial activity against transconjugant Streptomyces albus carrying pEM4T-Sbeta102 with RNA polymerase beta subunit S475A mutant after 5 to 7 days; format: functional
In short: (§1)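 MIC by agar dilution. Spore suspensions were replica plated with a plate replicator onto Bennet's agar containing a range of streptolydigin or streptovaricin concentrations, then incubated 5 to 7 days at 30°C. Recombinant S. albus strains carried pEM4T-derived plasmids introduced by conjugation from E. coli ET12567(pUB307); producer strains and host S. albus J1074 were tested the same way.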

[2] = test system: Streptomyces albus; assay: Antimicrobial activity against transconjugant Streptomyces albus carrying pEM4T-Sbeta103 with RNA polymerase beta subunit T638K mutant after 5 to 7 days; format: functional; in short: as §1
[3] = test system: Streptomyces albus; assay: Antimicrobial activity against transconjugant Streptomyces albus carrying pEM4T-Sbeta104 with RNA polymerase beta subunit A639S mutant after 5 to 7 days; format: functional; in short: as §1
[4] = test system: Streptomyces albus; assay: Antimicrobial activity against transconjugant Streptomyces albus carrying pEM4T-Sbeta105 with RNA polymerase beta subunit N474S/S475A mutant after 5 to 7 days; format: functional; in short: as §1
[5] = test system: Streptomyces albus; assay: Antimicrobial activity against transconjugant Streptomyces albus carrying pEM4T-Sbeta204 with RNA polymerase beta subunit L463I mutant after 5 to 7 days; format: functional; in short: as §1
[6] = test system: Streptomyces albus; assay: Antimicrobial activity against transconjugant Streptomyces albus carrying pEM4T-Sbeta205 with RNA polymerase beta subunit S470N mutant after 5 to 7 days; format: functional; in short: as §1
[7] = test system: Streptomyces albus; assay: Antimicrobial activity against transconjugant Streptomyces albus carrying pEM4T-Sbeta206 with RNA polymerase beta subunit A471S mutant after 5 to 7 days; format: functional; in short: as §1
[8] = test system: Streptomyces albus; assay: Antimicrobial activity against transconjugant Streptomyces albus carrying pEM4T-Sbeta after 5 to 7 days; format: functional; in short: as §1
[9] = test system: Streptomyces albus; assay: Antimicrobial activity against transconjugant Streptomyces albus carrying pEM4T-Sbeta' after 5 to 7 days; format: functional; in short: as §1
[10] = test system: Streptomyces albus; assay: Antimicrobial activity against transconjugant Streptomyces albus carrying pEM4T-CASbeta after 5 to 7 days; format: functional; in short: as §1
[11] = test system: Streptomyces albus; assay: Antimicrobial activity against transconjugant Streptomyces albus carrying pEM4T-Sbeta100 with RNA polymerase beta subunit I467L mutant after 5 to 7 days; format: functional; in short: as §1
[12] = test system: Streptomyces albus; assay: Antimicrobial activity against transconjugant Streptomyces albus carrying pEM4T-Sbeta101 with RNA polymerase beta subunit N474S mutant after 5 to 7 days; format: functional; in short: as §1
[13] = test system: Streptomyces albus; assay: Antimicrobial activity against transconjugant Streptomyces albus carrying pEM4T-Abeta207 with RNA polymerase beta subunit S470N/A471S mutant after 5 to 7 days; format: functional; in short: as §1
[14] = test system: Streptomyces spectabilis; assay: Antimicrobial activity against Streptomyces spectabilis NRRL 2494 after 5 to 7 days
[15] = test system: Streptomyces lydicus; assay: Antimicrobial activity against Streptomyces lydicus NRRL 2433 after 5 to 7 days; format: functional
In short: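 Spore suspensions replica-plated with a plate replicator onto Bennet's agar plates containing a range of streptolydigin and streptovaricin concentrations. Plates incubated 5 to 7 days at 30°C. MIC scored as growth inhibition on the solid medium. Strain NRRL2433 is the streptolydigin producer.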

[16] = test system: Streptomyces albus; assay: Antimicrobial activity against transconjugant Streptomyces albus J1074 after 5 to 7 days; format: functional; in short: as §1
[17] = test system: Streptomyces albus; assay: Antimicrobial activity against transconjugant Streptomyces albus carrying pEM4T after 5 to 7 days; format: functional; in short: as §1
[18] = test system: Streptomyces albus; assay: Antimicrobial activity against transconjugant Streptomyces albus carrying pEM4T-Abeta after 5 to 7 days; format: functional; in short: as §1
[19] = test system: Streptomyces albus; assay: Antimicrobial activity against transconjugant Streptomyces albus carrying pEM4T-Lbeta after 5 to 7 days; format: functional; in short: as §1
[20] = test system: Streptomyces albus; assay: Antimicrobial activity against transconjugant Streptomyces albus carrying pEM4T-Lbeta' after 5 to 7 days; format: functional; in short: as §1
[21] = test system: Streptomyces albus; assay: Antimicrobial activity against transconjugant Streptomyces albus carrying pEM4T-CALbeta after 5 to 7 days; format: functional; in short: as §1
[22] = test system: Streptomyces albus; assay: Antimicrobial activity against transconjugant Streptomyces albus carrying pEM4T-Lbeta100 with RNA polymerase beta subunit T458N mutant after 5 to 7 days; format: functional; in short: as §1
[23] = test system: Streptomyces albus; assay: Antimicrobial activity against transconjugant Streptomyces albus carrying pEM4T-Lbeta101 with RNA polymerase beta subunit L485F mutant after 5 to 7 days; format: functional; in short: as §1
[24] = test system: Streptomyces albus; assay: Antimicrobial activity against transconjugant Streptomyces albus carrying pEM4T-Lbeta102 with RNA polymerase beta subunit D486E mutant after 5 to 7 days; format: functional; in short: as §1
[25] = test system: Streptomyces albus; assay: Antimicrobial activity against transconjugant Streptomyces albus carrying pEM4T-Lbeta103 with RNA polymerase beta subunit L555V mutant after 5 to 7 days; format: functional; in short: as §1
[26] = test system: Streptomyces albus; assay: Antimicrobial activity against transconjugant Streptomyces albus carrying pEM4T-Lbeta104 with RNA polymerase beta subunit F593Y mutant after 5 to 7 days; format: functional; in short: as §1
[27] = test system: Streptomyces albus; assay: Antimicrobial activity against transconjugant Streptomyces albus carrying pEM4T-Lbeta105 with RNA polymerase beta subunit S624A mutant after 5 to 7 days; format: functional; in short: as §1
[28] = test system: Streptomyces albus; assay: Antimicrobial activity against transconjugant Streptomyces albus carrying pEM4T-Lbeta106 with RNA polymerase beta subunit A636S mutant after 5 to 7 days; format: functional; in short: as §1
[29] = test system: Streptomyces albus; assay: Antimicrobial activity against transconjugant Streptomyces albus carrying pEM4T-Lbeta107 with RNA polymerase beta subunit L485F/D486E mutant after 5 to 7 days; format: functional; in short: as §1
[30] = test system: Streptomyces albus; assay: Antimicrobial activity against transconjugant Streptomyces albus carrying pEM4T-Lbeta108 with RNA polymerase beta subunit F593Y/M594L mutant after 5 to 7 days; format: functional; in short: as §1
[31] = test system: Streptomyces albus; assay: Antimicrobial activity against transconjugant Streptomyces albus carrying pEM4T-Abeta201 with RNA polymerase beta subunit F484L mutant after 5 to 7 days; format: functional; in short: as §1
[32] = test system: Streptomyces albus; assay: Antimicrobial activity against transconjugant Streptomyces albus carrying pEM4T-Abeta202 with RNA polymerase beta subunit E485D mutant after 5 to 7 days; format: functional; in short: as §1
[33] = test system: Streptomyces albus; assay: Antimicrobial activity against transconjugant Streptomyces albus carrying pEM4T-Abeta203 with RNA polymerase beta subunit F484L/E485D mutant after 5 to 7 days; format: functional; in short: as §1

| Compound | MIC [1] [µg/mL] | MIC [2] [µg/mL] | MIC [3] [µg/mL] | MIC [4] [µg/mL] | MIC [5] [µg/mL] | MIC [6] [µg/mL] | MIC [7] [µg/mL] | MIC [8] [µg/mL] | MIC [9] [µg/mL] | MIC [10] [µg/mL] | MIC [11] [µg/mL] | MIC [12] [µg/mL] | MIC [13] [µg/mL] | MIC [14] [µg/mL] | also measured |
| --- | --- | --- | --- | --- | --- | --- | --- | --- | --- | --- | --- | --- | --- | --- | --- |
| CO[C@H]1/C=C/O[C@@]2(C)Oc3c(C)c(O)c4c(O)c(c(/C=N/N5CCN(C)CC5)c(O)c4c3C2=O)NC(=O)/C(C)=C\C=C\[C@H](C)[C@H](O)[C@@H](C)[C@@H](O)[C@@H](C)[C@H](OC(C)=O)[C@@H]1C [RIFAMPIN] | 40 (≈ 48.6 µM) | 20 (≈ 24.3 µM) | 40 (≈ 48.6 µM) | 5 (≈ 6.08 µM) | 5 (≈ 6.08 µM) | 5 (≈ 6.08 µM) | 5 (≈ 6.08 µM) | 40 (≈ 48.6 µM) | 5 (≈ 6.08 µM) | 40 (≈ 48.6 µM) | 40 (≈ 48.6 µM) | 5 (≈ 6.08 µM) | 40 (≈ 48.6 µM) | > 40 |  |
| COC(=O)[C@@H]1[C@H](O)[C@H](C)[C@H](O)[C@H](C)/C=C\C=C(/C)C(=O)Nc2c(C)c(OC(C)=O)c3c(c2O)C(=O)C(C)=C2OCOC(=C23)/C(C)=C/[C@@](C)(O)[C@H](O)[C@@H](C)[C@H]1O [STREPTOVARICIN] | 200 (≈ 260 µM) | 200 (≈ 260 µM) | 200 (≈ 260 µM) | 70 (≈ 90.9 µM) | 70 (≈ 90.9 µM) | 80 (≈ 104 µM) | 80 (≈ 104 µM) | 200 (≈ 260 µM) | 70 (≈ 90.9 µM) | 200 (≈ 260 µM) | 200 (≈ 260 µM) | 200 (≈ 260 µM) | 200 (≈ 260 µM) | > 200 |  |
| CNC(=O)[C@@H](C)[C@H]1C(=O)/C(=C(O)/C=C/C(C)=C/[C@@H](C)[C@H]2O[C@@]3(C)O[C@H](C=C[C@@]34CO4)[C@@H]2C)C(=O)N1[C@@H]1CC[C@H](O)[C@H](C)O1 [STREPTOLYDIGIN] |  |  |  |  |  |  |  |  |  |  |  |  |  |  | MIC [15]: > 200 µg/mL; MIC [16]: 1 µg/mL (≈ 1.66 µM); MIC [17]: 1 µg/mL (≈ 1.66 µM); MIC [18]: 1 µg/mL (≈ 1.66 µM); MIC [19]: 20 µg/mL (≈ 33.3 µM); MIC [20]: 1 µg/mL (≈ 1.66 µM); MIC [21]: 20 µg/mL (≈ 33.3 µM); MIC [22]: 20 µg/mL (≈ 33.3 µM); MIC [23]: 1 µg/mL (≈ 1.66 µM); MIC [24]: 10 µg/mL (≈ 16.6 µM); MIC [25]: 1 µg/mL (≈ 1.66 µM); MIC [26]: 10 µg/mL (≈ 16.6 µM); MIC [27]: 20 µg/mL (≈ 33.3 µM); MIC [28]: 10 µg/mL (≈ 16.6 µM); MIC [29]: 1 µg/mL (≈ 1.66 µM); MIC [30]: 1 µg/mL (≈ 1.66 µM); MIC [31]: 6 µg/mL (≈ 9.99 µM); MIC [32]: 1 µg/mL (≈ 1.66 µM); MIC [33]: 9 µg/mL (≈ 15 µM) |
